From ChEMBL document CHEMBL4330182, “Advance of Seriniquinone Analogues as Melanoma Agents” (ACS Med Chem Lett, 2019)
Values after ≈ are worked out from the molar mass of the structure shown. Active and inactive are the calls of the source. No cut-off for these calls is given here.

Experiments:
[1] = Solubility of the compound in pH 7.2 solution; type: physicochemical; details: buffer
Summary of the method: (§1)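 Solubility S was determined in buffer at pH 6.5 for the parent series and regioisomer mixtures, and at pH 7.2 for the phenol/carbamate series.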

Malme-3M [2] = experiment: Cytotoxicity against human MALME-3M cells after 72 hrs by MTT assay; type: functional, cell-based
SK-MEL-28 [3] = experiment: Cytotoxicity against human SK-MEL-28 cells after 72 hrs by MTT assay; type: functional, cell-based; details: SK-MEL-28, 72 h
HCT-116 [4] = experiment: Cytotoxicity against human HCT116 cells after 72 hrs by MTT assay; type: functional, cell-based; details: HCT-116, 72 h
[5] = Stability of the compound at 23 degC for 3 months at solid state; type: physicochemical; details: 2191.5 h
[6] = Stability of the compound in pH 7.2 PBS buffer at 23 degC for 1 month by NMR analysis; type: physicochemical; details: pH 7.2, 730.5 h
Summary of the method: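 Purity was followed by NMR in PBS pH 7.2 for 1 month at 23 °C, and in cell culture medium at 37 °C for 48 h (limit of testing).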

[7] = Stability of the compound in pH 7.2 PBS buffer at 37 degC for 48 hrs by NMR analysis; type: physicochemical; details: pH 7.2, 48 h
Calf thymus DNA [8] = experiment: Binding affinity to calf thymus DNA at 20 uM by fluorescence spectral analysis; type: nucleic-acid assay; details: Bos taurus
Summary of the method: (§2)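 Fluorescence emission spectra recorded while calf thymus DNA was titrated into the compound solution. […] Binding was judged by attenuation (quench) of emission on DNA addition.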

[9] = Solubility of the compound in pH 6.5 solution; type: physicochemical; details: buffer; summary of the method: as §1
Calf thymus DNA [10] = experiment: Binding affinity to calf thymus DNA at 60 uM by fluorescence spectral analysis; type: nucleic-acid assay; details: Bos taurus; summary of the method: as §2
Malme-3M [11] = experiment: Induction of DCD mRNA expression in human MALME-3M cells at 30 to 100 nM after 24 hrs by RT-qPCR method; type: functional, cell-based
SK-MEL-28 [12] = experiment: Induction of DCD mRNA expression in human SK-MEL-28 cells at 30 to 100 nM after 24 hrs by RT-qPCR method; type: functional, cell-based
HCT-116 [13] = experiment: Induction of DCD mRNA expression in human HCT116 cells at 1 to 10 uM after 24 hrs by RT-qPCR method; type: functional, cell-based
[14] = Drug metabolism in aqueous media assessed as 2-hydroxydinaphtho[2,3-b:2',3'-d]thiophene-5,7,12,13-tetraone formation by NMR analysis
Summary of the method: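 DMSO stocks of the carbamate at 1.0 or 0.5 mg/mL were diluted 20-fold into PBS pH 7.2. Samples were held 24 h at 23 °C, and hydrolytic release of the phenol (purple salt) was monitored.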

HCT-116 [15] = experiment: Induction of oxidative stress in human HCT116 cells at 100 uM after 1 hr by CellROX green/NucBlue staining based confocal microscopic method; type: cell-based; details: hct-116, 1 h
Summary of the method: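 HCT-116 cells were stained with CellROX Green for reactive oxygen species and counterstained with NucBlue for nuclei. Imaging was by confocal microscopy, scoring green fluorescent mitochondria as the oxidative-stress read-out.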

| solubility [1] [µM] | Stability [5] | Stability [6] | Stability [7] | Activity (Calf thymus DNA [8]) | solubility [9] [µM] | Activity (Calf thymus DNA [10]) | Compound | IC50 (Malme-3M [2]) [nM] | IC50 (SK-MEL-28 [3]) [nM] | IC50 (HCT-116 [4]) [nM] | Activity (Malme-3M [11]) | Activity (SK-MEL-28 [12]) | Activity (HCT-116 [13]) | Drug metabolism [14] | Activity (HCT-116 [15]) |
| --- | --- | --- | --- | --- | --- | --- | --- | --- | --- | --- | --- | --- | --- | --- | --- |
| 8.2 (≈ 3.07 µg/mL) | Stable | Stable | Stable | – | – | – | COc1ccc2c(=O)c3sc4c(=O)c5ccccc5c(=O)c4c3c(=O)c2c1 | 60 | 7000 | 8160 | – | – | – | – | – |
| – | – | – | – | – | 0.06 (≈ 0.0207 µg/mL) | inactive | O=c1c2ccccc2c(=O)c2c1sc1c(=O)c3ccccc3c(=O)c12 | 50 | 360 | 1290 | Active | Active | Active | – | – |
| 24.6 (≈ 11.3 µg/mL) | Stable | – | – | – | – | inactive | CCCCNC(=O)Oc1ccc2c(=O)c3sc4c(=O)c5ccccc5c(=O)c4c3c(=O)c2c1 | 60 | 1800 | 750 | Active | Active | Active | Metabolite detected | Non-Toxic |
| – | – | – | – | – | 0.5 (≈ 0.173 µg/mL) | – | O=c1c2ccccc2c(=O)c2c1sc1c(=O)c3ncccc3c(=O)c12 | 100 | 2150 | 540 | – | – | – | – | – |
| 0.4 (≈ 0.144 µg/mL) | Stable | Stable | Stable | – | – | – | O=c1c2ccccc2c(=O)c2c1sc1c(=O)c3ccc(O)cc3c(=O)c12 | 220 | 330 | 1450 | Active | Active | Active | – | – |

Further lines, the compound ahead of its results:

| Compound | solubility [1] [µM] | Stability [5] | Stability [6] | Stability [7] | Activity (Calf thymus DNA [8]) | solubility [9] [µM] | Activity (Calf thymus DNA [10]) | IC50 (Malme-3M [2]) [nM] | IC50 (SK-MEL-28 [3]) [nM] | IC50 (HCT-116 [4]) [nM] | Activity (Malme-3M [11]) | Activity (SK-MEL-28 [12]) | Activity (HCT-116 [13]) | Drug metabolism [14] | Activity (HCT-116 [15]) |
| --- | --- | --- | --- | --- | --- | --- | --- | --- | --- | --- | --- | --- | --- | --- | --- |
| COc1cccc2c1C(=O)c1c(O)c3c(c(O)c1C2=O)C[C@@](O)(C(=O)CO)C[C@@H]3O[C@H]1C[C@H](N)[C@H](O)[C@H](C)O1 [DOXORUBICIN] | – | – | – | – | Active | – | – | 500 | 3000 | – | – | – | – | – | – |
| O=c1c2ccccc2c(=O)c2c1[nH]c1c(=O)c3ccccc3c(=O)c12 | – | – | – | – | – | 0.4 (≈ 0.131 µg/mL) | – | 2030 | 4300 | 4240 | – | – | – | – | – |
| O=c1c2ccccc2c(=O)c2c1oc1c(=O)c3ccccc3c(=O)c12 | – | – | – | – | – | 0.09 (≈ 0.0295 µg/mL) | – | 1110 | 3470 | 4080 | – | – | – | – | – |
